Tested on: serum urate (sUA)
Assay: Pharmacodynamics: serum urate
Assay type: in vivo, human
Conditions: for mean reduction of serum urate after 24 hours: multiple verinurad 10 mg doses
How it was run: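 Healthy males (screening sUA >4.5 mg/dL) took oral modified-release 2.5 mg tablets or placebo (6:2 per panel) once daily for 7 days (days 6–12), after a moderate-fat breakfast. Japanese panels received 2.5–15 mg and non-Asian subjects 10 mg. Serum sampled predose days 1, 6 and 8–12, then to 72 h (day 12). Maximum percent change from baseline and its timing were read directly from concentration–time data.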

[1] = Japanese subjects, 2.5 mg multiple once-daily doses, fed
[2] = Japanese subjects, 5 mg multiple once-daily doses, fed
[3] = Japanese subjects, 10 mg multiple once-daily doses, fed
[4] = Japanese subjects, 15 mg multiple once-daily doses, fed
[5] = non-Asian subjects, 10 mg multiple once-daily dosing, fed

CC(C)(Sc1ccncc1-c1ccc(C#N)c2ccccc12)C(=O)O [verinurad]
time of maximum reduction in sUA (Japanese and non-Asian subjects, multiple once-daily doses, fed): ≤ 12 hours postdose | sUA least square mean maximum percent change from baseline at 12 hours [1]: −31% | sUA percent change from baseline at 24 hours [1]: −16% | sUA least square mean maximum percent change from baseline at 12 hours [2]: −50% | sUA percent change from baseline at 24 hours [2]: −31% | sUA least square mean maximum percent change from baseline at 12 hours [3]: −62% | sUA percent change from baseline at 24 hours [3]: −46% | sUA concentration at maximum reduction [4]: < 2 mg/dL | sUA least square mean maximum percent change from baseline at 12 hours [4]: −74% | sUA percent change from baseline at 24 hours [4]: −55% | mean reduction of serum urate after 24 hours (Japanese subjects): 46% | sUA maximum percent change from baseline [5]: −58% | sUA percent change from baseline at 24 hours postdose [5]: −44% | mean reduction of serum urate after 24 hours (non-Asian subjects): 44%

Source: publication PMC6018888 (Drug Design, Development and Therapy, 2018)
